The structures appear in SMILES notation.

As usually defined, the ΔTm is the change in melting temperature against a reference sample. The T/C is the result in the treated group divided by that in the control group, in per cent.

Data set [1] has as its system L1210. The data set is described as follows: Inhibition of DNA synthesis in mouse L1210 cells after 3 hrs by [3H]thymidine incorporation assay. The data set is classed as functional. Conditions: L1210, 3 h, read-out: ED50 (the source's name). A digest of the protocol: (§1)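 Cultured lymphoid leukemia L1210 cells; nucleic acid synthesis inhibition measured by a previously reported procedure, modified by adding 1% Me2SO for solubility.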

Data set [2] has as its system L1210. The data set is described as follows: Inhibition of RNA synthesis in mouse L1210 cells after 3 hrs by [3H]uridine incorporation assay. Format: functional. The conditions noted are these: L1210, 3 h, read-out: ED50 (the source's name). A digest of the protocol:
as §1

Data set [3] has as its system L1210. In words: Cytotoxicity against mouse L1210 cells. The data set is classed as functional, cell-based. Conditions: read-out: I50.
The next data set has as its system Calf thymus DNA. In words: Binding affinity to calf thymus helical DNA assessed as change in melting temperature by […] analysis. The data set is classed as nucleic-acid assay. Conditions: Bos taurus. The method in brief: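 Helix–coil transition temperature shift of isolated helical DNA in solution. Modified procedure: 0.010 M phosphate buffer with 10⁻⁵ M EDTA, pH 7.0, plus 5% Me2SO to solubilize compound.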

Data set [4] deals with Salmonella typhimurium. In words: Mutagenicity in Salmonella typhimurium TA1535 by Ames test. Conditions: salmonella enterica subsp. enterica serovar typhimurium. The data set is classed as toxicity, organism-based. The method in brief: (§2)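 Salmonella plate mutagenicity test; compounds tested at levels up to 1 μmol per plate.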
A general note: In the Ames test, an excess of revertant colonies over the control signals mutagenicity.

The test system of data set [5] is Salmonella typhimurium. The data set is described as follows: Mutagenicity in Salmonella typhimurium TA1536 by Ames test. The data set is classed as toxicity, organism-based. The conditions noted are these: salmonella enterica subsp. enterica serovar typhimurium. The method in brief:
as §2

Data set [6] relates to Salmonella typhimurium. The data set is described as follows: Mutagenicity in Salmonella typhimurium TA1537 by Ames test. The data set is classed as toxicity, organism-based. The conditions noted are these: salmonella enterica subsp. enterica serovar typhimurium. A digest of the protocol: as §2
Data set [7] concerns Salmonella typhimurium. The data set is described as follows: Mutagenicity in Salmonella typhimurium TA1538 by Ames test. Format: toxicity, organism-based. Conditions: salmonella enterica subsp. enterica serovar typhimurium. A digest of the protocol:
as §2

Data set [8] deals with Salmonella typhimurium. The data set is described as follows: Mutagenicity in Salmonella typhimurium TA1535 by Ames test in presence of S9 fraction. Format: toxicity, organism-based. Conditions: salmonella enterica subsp. enterica serovar typhimurium. The method in brief: as §2
For data set [9], the system named is Salmonella typhimurium. The data set is described as follows: Mutagenicity in Salmonella typhimurium TA1536 by Ames test in presence of S9 fraction. Format: toxicity, organism-based. Conditions: salmonella enterica subsp. enterica serovar typhimurium. A digest of the protocol: as §2
Data set [10] concerns Salmonella typhimurium. In words: Mutagenicity in Salmonella typhimurium TA1537 by Ames test in presence of S9 fraction. The data set is classed as toxicity, organism-based. The conditions noted are these: salmonella enterica subsp. enterica serovar typhimurium. A digest of the protocol:
as §2

Data set [11] deals with Salmonella typhimurium. The data set is described as follows: Mutagenicity in Salmonella typhimurium TA1538 by Ames test in presence of S9 fraction. Format: toxicity, organism-based. Conditions: salmonella enterica subsp. enterica serovar typhimurium. A digest of the protocol:
as §2

The subject of data set [12] is P388 (Mus musculus). In words: Antitumor activity against mouse P388 cells allografted in mouse assessed as optimum dose administered qd from day 1 to 9.
The subject of data set [13] is P388 (Mus musculus). The data set is described as follows: Antitumor activity against mouse P388 cells allografted in mouse assessed as tumor growth inhibition at optimum dose administered qd from day 1 to 9 relative to control.

`CC(C)CCCCCCCCCCCCC(=O)N[C@@H]1[C@@H](O)[C@H](O)[C@@H](Nc2ncnc3[nH]cnc23)O[C@H]1C`: the EC50 with L1210 [1] and with L1210 [2] was > 1000 µM throughout. For the same molecule, the IC50 with L1210 [3] was > 100 µM. Moreover, the ΔTm in the data set on Calf thymus DNA turned out to be 0.5 °C. In addition, the Activity entry in the data set with Salmonella typhimurium [4], in the data set with Salmonella typhimurium [5], with Salmonella typhimurium [6], in the data set on Salmonella typhimurium [7], in the data set on Salmonella typhimurium [8] and in the data set with Salmonella typhimurium [9] was “Non-toxic” each time. The Activity result with Salmonella typhimurium [10] is “Non-toxic”; in the data set with Salmonella typhimurium [11], “Non-toxic”; in the data set on P388 (Mus musculus) [12], 0.5 mg/kg. For the same molecule, the T/C in the data set on P388 (Mus musculus) [13] is < 125%.
For the molecule `CCCCCCCCCCCCCCCCC(NC(C)=O)C(=O)N[C@@H]1[C@@H](O)[C@H](O)[C@@H](Nc2ncnc3[nH]cnc23)O[C@H]1C` (stereo partly specified), the EC50 in the data set with L1210 [1] and in the data set on L1210 [2] was > 1000 µM throughout.
`CCCCCC(=O)NCC(=O)N[C@@H]1[C@@H](O)[C@H](O)[C@@H](Nc2ncnc3[nH]cnc23)O[C@H]1C`: the EC50 with L1210 [1] and in the data set on L1210 [2] was > 1000 µM each time. For the same molecule, the IC50 in the data set on L1210 [3] came out at 250 µM. Further, the Activity entry in the data set with Salmonella typhimurium [4], in the data set on Salmonella typhimurium [5], with Salmonella typhimurium [6], in the data set with Salmonella typhimurium [7], in the data set with Salmonella typhimurium [8] and with Salmonella typhimurium [9] was “Non-toxic” each time. The Activity entry in the data set with Salmonella typhimurium [10] is “Non-toxic”; with Salmonella typhimurium [11] it was “Non-toxic”; in the data set with P388 (Mus musculus) [12], 0.5 mg/kg. In the data set with P388 (Mus musculus) [13], the T/C was < 125%.
In the case of `COc1cccc2c1C(=O)c1c(O)c3c(c(O)c1C2=O)C[C@@](O)(C(=O)CO)C[C@@H]3O[C@H]1C[C@H](N)[C@H](O)[C@H](C)O1` [DOXORUBICIN], the EC50 in the data set on L1210 [1] was found to be 1.5 µM; in the data set on L1210 [2], 0.67 µM. For the same molecule, the IC50 in the data set on L1210 [3] turned out to be 0.032 µM. Also, the shift in melting temperature (ΔTm) in the data set on Calf thymus DNA was determined as 13.6 °C. The Activity in the data set with P388 (Mus musculus) [12] came out at 1 mg/kg. Further, the T/C in the data set on P388 (Mus musculus) [13] was 193%.
Regarding `CCCCCCCCCCCC(=O)NCC(=O)N[C@@H]1[C@@H](O)[C@H](O)[C@@H](Nc2ncnc3[nH]cnc23)O[C@H]1CO`, the EC50 in the data set on L1210 [1] is 20 µM; in the data set with L1210 [2], 5.5 µM. The IC50 in the data set with L1210 [3] was 3 µM. Besides, the ΔTm in the data set on Calf thymus DNA came out at 0.5 °C. For the same molecule, the Activity entry in the data set with Salmonella typhimurium [4], in the data set on Salmonella typhimurium [5], in the data set on Salmonella typhimurium [6], in the data set on Salmonella typhimurium [7], in the data set on Salmonella typhimurium [8] and in the data set with Salmonella typhimurium [9] was “Non-toxic” throughout. Moreover, the Activity entry in the data set on Salmonella typhimurium [10] was “Non-toxic”; with Salmonella typhimurium [11] it was “Non-toxic”; with P388 (Mus musculus) [12], 1 mg/kg. The T/C with P388 (Mus musculus) [13] is recorded as 133%.
As for `CCCCCCCCCCCC(=O)NCC(=O)N[C@@H]1[C@@H](O)[C@H](O)[C@@H](Nc2ncnc3[nH]cnc23)O[C@H]1C`, the EC50 was 29 µM with L1210 [1] and 18 µM with L1210 [2]. Further, the IC50 in the data set on L1210 [3] is > 10 µM. The Activity with P388 (Mus musculus) [12] is 1 mg/kg. Also, the T/C with P388 (Mus musculus) [13] was 137%.
As to `CC(C)CCCCCCCCCCCCC(=O)NCC(=O)N[C@@H]1[C@@H](O)[C@H](O)[C@@H](Nc2ncnc3[nH]cnc23)O[C@H]1C(O)CO` (stereo partly specified), the EC50 in the data set with L1210 [1] was 0.4 µM; in the data set on L1210 [2] it was 1 µM. In addition, the IC50 in the data set with L1210 [3] is > 5 µM. Besides, the Activity in the data set with P388 (Mus musculus) [12] came out at 0.5 mg/kg. Moreover, the T/C with P388 (Mus musculus) [13] stood at 154%.
On the same counts, the results for `CCOCCC(=O)NCC(=O)N[C@@H]1[C@@H](O)[C@H](O)[C@@H](Nc2ncnc3[nH]cnc23)O[C@H]1C` are > 1000 µM, > 1000 µM, > 500 µM, 3.1 mg/kg and < 125%.
Take `CC(C)CCCCCCCCCCCCC(=O)NCC(=O)N[C@@H]1[C@@H](O)[C@H](O)[C@@H](Nc2ncnc3[nH]cnc23)O[C@H]1CO`: the EC50 in the data set with L1210 [1] turned out to be 1.6 µM; with L1210 [2] it was 0.69 µM. Besides, the IC50 in the data set with L1210 [3] is > 10 µM. For the same molecule, the ΔTm in the data set on Calf thymus DNA is 1.7 °C. For the same molecule, the Activity entry in the data set on Salmonella typhimurium [4], with Salmonella typhimurium [5], with Salmonella typhimurium [6], with Salmonella typhimurium [7], with Salmonella typhimurium [8] and in the data set on Salmonella typhimurium [9] was “Non-toxic” in each case. The Activity entry with Salmonella typhimurium [10] is “Non-toxic”; with Salmonella typhimurium [11], “Non-toxic”; in the data set with P388 (Mus musculus) [12], 0.5 mg/kg. The T/C in the data set with P388 (Mus musculus) [13] is on record as 149%.
As for `CCOCCC(=O)NCC(=O)N[C@@H]1[C@@H](O)[C@H](O)[C@@H](Nc2ncnc3[nH]cnc23)O[C@H]1CO`, the EC50 in the data set on L1210 [1] and in the data set with L1210 [2] was > 1000 µM throughout. Moreover, the IC50 in the data set with L1210 [3] was > 500 µM. The ΔTm with Calf thymus DNA was determined as 0.4 °C. Besides, the Activity with P388 (Mus musculus) [12] is 3.1 mg/kg. Also, the T/C with P388 (Mus musculus) [13] is < 125%.
For `CC(C)CCCCCCCCCCCCC(=O)NCC(=O)N[C@@H]1[C@@H](O)[C@H](O)[C@@H](Nc2ncnc3[nH]cnc23)O[C@H]1C`, the EC50 in the data set on L1210 [1] was 1.8 µM; in the data set with L1210 [2], 1.1 µM. Besides, the IC50 in the data set with L1210 [3] is > 20 µM. For the same molecule, in the data set on Calf thymus DNA, the ΔTm worked out at 0.6 °C. For the same molecule, the Activity with P388 (Mus musculus) [12] is 1 mg/kg. In addition, in the data set on P388 (Mus musculus) [13], the T/C is reported as 160%.
`CCCCCCCCCCCCCCCC(=O)NCC(=O)N[C@@H]1[C@@H](O)[C@H](O)[C@@H](Nc2ncnc3[nH]cnc23)O[C@H]1CO`: the EC50 in the data set on L1210 [1] is 2.5 µM; in the data set on L1210 [2] it was 1.6 µM. Moreover, the IC50 with L1210 [3] is > 100 µM. For the same molecule, in the data set on Calf thymus DNA, the ΔTm was 3.6 °C. Further, the Activity in the data set on P388 (Mus musculus) [12] came to 0.5 mg/kg. For the same molecule, in the data set on P388 (Mus musculus) [13], the T/C was 136%.
